Laboratory results: ChEMBL document CHEMBL3525963, “Tissue distribution and elimination of [14C]apixaban in rats” (Drug Metab Dispos, 2011)

Legend:
Parameters in all cases: dose 5 mg/kg, dosed compound name [14C]-apixaban, route oral
Settings in all cases: in vivo
[1] = system: Harderian gland; test: Biodistribution in male Sprague-Dawley rat harderian gland at 5 mg/kg, po administered as single dose measured after 0.5 hrs; type: ADME, organism-based
In short: (§1)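 [¹⁴C]Apixaban given by oral gavage at 5 mg/kg (100 μCi/kg) in 0.5% Tween 80 in Labrafil (1.0 mg/mL dosing solution) to rats fasted overnight through 4 h post-dose. One rat per time point; carcass frozen in hexane/dry ice. Quantitative whole-body autoradiography used 40 µm sagittal sections and a phosphor imaging plate calibrated with [¹⁴C]glucose standards (0.001–6.5 μCi/g). Read-out in µg eq apixaban/g; LLOQ 0.037 μg eq/g.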

[2] = system: Blood; test: Biodistribution in male Sprague-Dawley rat blood at 5 mg/kg, po administered as single dose measured after 24 hrs; type: ADME, organism-based
In short: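 Fasted male SD rats (225-252 g) each received one oral gavage dose of [14C]apixaban, 5 mg/kg (100 μCi/kg), in 0.5% Tween 80/Labrafil vehicle. One rat was killed per time point, from 0.5 to 168 h. Frozen carcasses were cut into 40 µm sagittal whole-body sections and read by QWBA phosphor imaging against [14C]glucose calibrants. Results are in µg apixaban eq/g; BLQ <0.037 µg eq/g.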

[3] = system: Rattus norvegicus; test: Biodistribution in pregnant Sprague-Dawley rat brown fat at 5 mg/kg, po administered as single dose measured after 0.5 hrs; type: ADME, organism-based, Brown adipose tissue
[4] = system: Rattus norvegicus; test: Biodistribution in male Sprague-Dawley rat salivary gland at 5 mg/kg, po administered as single dose measured after 4 hrs; type: ADME, organism-based
[5] = system: Rattus norvegicus; test: Biodistribution in female Sprague-Dawley rat salivary gland at 5 mg/kg, po administered as single dose measured after 4 hrs; type: ADME, organism-based
In short: (§2)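 [14C]apixaban (20 μCi/mL in dosing solution) in 0.5% Tween 80 in Labrafil given by oral gavage to fasted female rats, 206-213 g, at 100 μCi/kg. One rat per time point was euthanized and snap-frozen. Sagittal 40 µm whole-body sections were read by QWBA phosphor imaging against [14C]glucose standards. Results are in µg eq apixaban/g, with LLOQ 0.037 μg eq/g.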

[6] = system: Blood; test: Biodistribution in pregnant Sprague-Dawley rat blood at 5 mg/kg, po administered as single dose measured after 24 hrs; type: ADME, organism-based
In short: (§3)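 Fasted pregnant SD rats (n=6, 270-319 g) each received one oral gavage dose of [14C]apixaban, 5 mg/kg (100 μCi/kg), in 0.5% Tween 80/Labrafil. One rat was killed at each of 0.5, 1, 4, 8, 24 and 48 h. Carcasses were frozen in hexane/dry ice, cut into 40 µm sagittal sections, exposed to phosphor plates and quantified against [14C]glucose standards as µg eq/g. LLOQ was 0.037 µg eq/g.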

[7] = system: Rattus norvegicus; test: Biodistribution in female Sprague-Dawley rat bone marrow at 5 mg/kg, po administered as single dose measured after 4 hrs; type: ADME, organism-based; in short: as §2
[8] = system: Muscle tissue; test: Biodistribution in male Sprague-Dawley rat muscle at 5 mg/kg, po administered as single dose measured after 4 hrs; type: ADME, organism-based
In short: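 [14C]apixaban (1.0 mg/mL, 20 μCi/mL) in 0.5% Tween 80 in Labrafil, given by oral gavage at 100 μCi/kg to male rats (225-252 g) fasted overnight through 4 h post-dose. One rat per time point. Carcasses frozen in hexane/dry ice and cut into 40 µm sagittal sections. QWBA read on phosphor plates against [14C]glucose standards, reported as µg eq/g. LLOQ 0.037 µg eq/g.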

[9] = system: Muscle tissue; test: Biodistribution in pregnant Sprague-Dawley rat muscle at 5 mg/kg, po administered as single dose measured after 1 hr; type: ADME, organism-based
[10] = Drug level in lactating Sprague-Dawley rat milk at 5 mg/kg, po administered as single dose after 0.5 hrs; type: ADME, organism-based
[11] = system: Lung; test: Biodistribution in pregnant Sprague-Dawley rat lung at 5 mg/kg, po administered as single dose measured after 8 hrs; type: ADME, organism-based
[12] = system: Adrenal gland; test: Biodistribution in female Sprague-Dawley rat adrenal gland at 5 mg/kg, po administered as single dose measured after 0.5 hrs; type: ADME, organism-based; in short: as §1
[13] = system: Liver; test: Biodistribution in female Sprague-Dawley rat liver at 5 mg/kg, po administered as single dose measured after 24 hrs; type: ADME, organism-based; in short: as §1
[14] = system: Rattus norvegicus; test: Biodistribution in pregnant Sprague-Dawley rat kidney cortex at 5 mg/kg, po administered as single dose measured after 4 hrs; type: ADME, organism-based
[15] = system: Rattus norvegicus; test: Biodistribution in pregnant Sprague-Dawley rat bone marrow at 5 mg/kg, po administered as single dose measured after 1 hr; type: ADME, organism-based
[16] = system: Liver; test: Biodistribution in pregnant Sprague-Dawley rat liver at 5 mg/kg, po administered as single dose measured after 0.5 hrs; type: ADME, organism-based; in short: as §3
[17] = system: Spleen; test: Biodistribution in pregnant Sprague-Dawley rat spleen at 5 mg/kg, po administered as single dose measured after 4 hrs; type: ADME, organism-based
[18] = system: Adrenal gland; test: Biodistribution in female Sprague-Dawley rat adrenal gland at 5 mg/kg, po administered as single dose measured after 8 hrs; type: ADME, organism-based; in short: as §1
[19] = system: Harderian gland; test: Biodistribution in male Sprague-Dawley rat harderian gland at 5 mg/kg, po administered as single dose measured after 8 hrs; type: ADME, organism-based; in short: as §1
[20] = system: Pancreas; test: Biodistribution in pregnant Sprague-Dawley rat pancreas at 5 mg/kg, po administered as single dose measured after 4 hrs; type: ADME, organism-based
[21] = system: Adrenal gland; test: Biodistribution in female Sprague-Dawley rat adrenal gland at 5 mg/kg, po administered as single dose measured after 1 hr; type: ADME, organism-based; in short: as §1
[22] = system: Rattus norvegicus; test: Biodistribution in female Sprague-Dawley rat salivary gland at 5 mg/kg, po administered as single dose measured after 24 hrs; type: ADME, organism-based
In short: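 Quantitative whole-body autoradiography was run after a single 5 mg/kg (100 μCi/kg) oral gavage to fasted female or pregnant SD rats, one rat per time point. Carcasses were frozen in hexane/dry ice, and 40 µm sagittal sections were dried at −20°C for at least 48 h. Sections were exposed to a phosphor plate alongside [14C]glucose standards (0.001–6.5 µCi/g). Results are µg eq/g, with LLOQ 0.037 µg eq/g.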

[23] = system: Rattus norvegicus; test: Biodistribution in fetal kidney of pregnant Sprague-Dawley rat at 5 mg/kg, po administered as single dose measured after 0.5 hrs; type: ADME, organism-based
In short: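 Pregnant rats, 270-319 g and fasted overnight, received [14C]apixaban by oral gavage at 100 μCi/kg in 0.5% Tween 80/Labrafil. One dam per time point was euthanized and frozen in hexane/dry ice. Fetal tissue radioactivity was measured by QWBA on 40 µm sagittal sections calibrated with [14C]glucose standards. Values are in µg eq/g, with LLOQ 0.037 μg eq/g.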

[24] = system: Rattus norvegicus; test: Biodistribution in male Sprague-Dawley rat salivary gland at 5 mg/kg, po administered as single dose measured after 8 hrs; type: ADME, organism-based
[25] = system: Thymus; test: Biodistribution in pregnant Sprague-Dawley rat thymus at 5 mg/kg, po administered as single dose measured after 8 hrs; type: ADME, organism-based
[26] = system: Brain; test: Biodistribution in female Sprague-Dawley rat brain at 5 mg/kg, po administered as single dose measured after 72 hrs; type: ADME, organism-based
In short: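 [14C]Apixaban (1.0 mg/mL, 20 μCi/mL in 0.5% Tween 80 in Labrafil) given as a single oral gavage of 5 mg/kg (100 μCi/kg) to fasted female SD rats, one rat per time point. Carcasses were frozen in hexane/dry ice and cut into 40 µm sagittal sections for QWBA against [14C]glucose standards. Brain radioactivity is reported as µg eq/g, with LLOQ 0.037 µg eq/g.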

COc1ccc(-n2nc(C(N)=O)c3c2C(=O)N(c2ccc(N4CCCC[14C]4=O)cc2)CC3)cc1
Radiolabel recovery [1]: 0.21 ugequiv/g | Radiolabel recovery [2]: Not sampled as not visualised in autoradiograph | Radiolabel recovery [3]: 1.08 ugequiv/g | Radiolabel recovery [4]: 0.54 ugequiv/g | Radiolabel recovery [5]: 0.44 ugequiv/g | Radiolabel recovery [6]: Not detected assumed BLQ | Radiolabel recovery [7]: 0.26 ugequiv/g | Radiolabel recovery [8]: 0.27 ugequiv/g | Radiolabel recovery [9]: 0.46 ugequiv/g | Radiolabel recovery [10]: 2.75 µg/mL | Radiolabel recovery [11]: 0.15 ugequiv/g | Radiolabel recovery [12]: 0.56 ugequiv/g | Radiolabel recovery [13]: < 0.037 ugequiv/g | Radiolabel recovery [14]: 1.93 ugequiv/g | Radiolabel recovery [15]: 0.33 ugequiv/g | Radiolabel recovery [16]: 6.77 ugequiv/g | Radiolabel recovery [17]: 0.47 ugequiv/g | Radiolabel recovery [18]: 0.3 ugequiv/g | Radiolabel recovery [19]: 0.12 ugequiv/g | Radiolabel recovery [20]: 0.99 ugequiv/g | Radiolabel recovery [21]: 1.1 ugequiv/g | Radiolabel recovery [22]: Not detected assumed BLQ | Radiolabel recovery [23]: 0.24 ugequiv/g | Radiolabel recovery [24]: 0.13 ugequiv/g | Radiolabel recovery [25]: 0.05 ugequiv/g | Radiolabel recovery [26]: < 0.037 ugequiv/g
